The source made the active and inactive calls. No cut-off for these calls is given here.
System: not listed separately
Test: Lipophilicity, logD of compound at pH 7.4 by LC-MS analysis
Assay type: physicochemical
Details: buffer

Molecule `C[C@H](CCC(=O)O)[C@H]1CC[C@H]2[C@@H]3[C@H](O)C[C@@H]4C[C@H](O)CC[C@]4(C)[C@H]3CC[C@]12C` [CHENODIOL] has a logD of 0.53.

Same assay, conditions: buffer, read-out: logD

In order of rising logD:
1. CC[C@H]1[C@@H](O)[C@@H]2[C@H](CC[C@]3(C)[C@@H]([C@H](C)CCC(=O)O)CC[C@@H]23)[C@@]2(C)CC[C@@H](O)C[C@@H]12 [OBETICHOLIC ACID]  0.81
2. CC(C)c1onc(-c2c(Cl)cccc2Cl)c1COc1ccc(/C=C/c2cccc(C(=O)O)c2)c(Cl)c1  1.01

System: HepG2
Test: Cytotoxicity against human HepG2 cells at 50 uM after 48 hrs by WST-1 assay
Assay type: cell-based
Details: hepg2, 48 h
Procedure, shortened: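 HepG2 hepatocarcinoma cells were tested for viability by WST-1 (water-soluble tetrazolium) assay, with concentrations up to 100 µM.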

In the case of `CC(C)c1onc(-c2c(Cl)cccc2Cl)c1COc1ccc(/C=C/c2cccc(C(=O)O)c2)c(Cl)c1`, the Activity is reported as “Toxic”.
In the case of `CC[C@H]1[C@@H](O)[C@@H]2[C@H](CC[C@]3(C)[C@@H]([C@H](C)CCC(=O)O)CC[C@@H]23)[C@@]2(C)CC[C@@H](O)C[C@@H]12` [OBETICHOLIC ACID], the Activity is reported as “Toxic”.

Molecular target: T1, Bile acid receptor (Homo sapiens) (UniProt Q96RI1)
T1 sequence (whole entry): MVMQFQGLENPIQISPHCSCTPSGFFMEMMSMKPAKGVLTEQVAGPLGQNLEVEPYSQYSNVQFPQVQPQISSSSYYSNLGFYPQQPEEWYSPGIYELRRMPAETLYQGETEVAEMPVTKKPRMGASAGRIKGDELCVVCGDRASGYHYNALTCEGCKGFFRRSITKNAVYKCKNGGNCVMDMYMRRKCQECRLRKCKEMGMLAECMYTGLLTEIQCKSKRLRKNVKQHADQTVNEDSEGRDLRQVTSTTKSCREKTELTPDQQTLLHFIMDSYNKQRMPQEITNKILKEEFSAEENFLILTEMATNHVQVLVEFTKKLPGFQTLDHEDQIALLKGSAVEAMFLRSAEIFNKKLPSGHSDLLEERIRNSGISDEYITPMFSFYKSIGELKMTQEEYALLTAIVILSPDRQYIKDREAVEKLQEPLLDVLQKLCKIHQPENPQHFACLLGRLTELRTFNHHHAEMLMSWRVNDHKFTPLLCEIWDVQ
Test: Transactivation of human FXR expressed in human HeLa cells co-expressing BSEP at 3 uM after 24 hrs by dual-glo luciferase reporter gene assay relative to GW4064
Assay type: cell-based
Details: not given
Procedure, shortened: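 Full-length FXR reporter gene assay with constitutively expressed hFXR and hRXR, plus renilla luciferase for normalization and toxicity control. Maximum relative activation is expressed against the reference agonist at 3 µM, set as 100%.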

For `O=C(O)c1ccn2c(NCc3ccccc3)c(-c3cccs3)nc2c1`, the max activation was “inactive”.
For `c1ccc(CNc2c(-c3cccs3)nc3cnccn23)cc1`, the max activation was “inactive”.
For `Cc1cccc2nc(-c3cccs3)c(NCc3ccccc3)n12`, the max activation was “inactive”.
For `Cc1ccc2nc(C3CCCCC3)c(NCc3ccccc3)n2c1`, the max activation was “inactive”.
With `Cc1ccc2nc(Cc3ccccc3)c(NCc3ccccc3)n2c1` the max activation was “inactive”.
In the case of `Cc1ccc2nc(-c3ccccc3Cl)c(NCc3ccccc3)n2c1`, the max activation is reported as “inactive”.
For `Fc1ccc2nc(-c3cccs3)c(NCc3ccccc3)n2c1`, the max activation was “inactive”.

In order of rising max activation:
1. Cc1ccc2nc(CCc3ccccc3)c(NCc3ccccc3)n2c1  12%
2. Cc1ccc2nc(-c3cccs3)c(Cc3ccccc3)n2c1  12%
3. Cc1ccc2nc(-c3cccs3)c(NCCc3ccccc3)n2c1  12%
4. Cc1ccc2nc(-c3cccs3)c(N[C@@H](C)c3ccccc3)n2c1  12%
5. Cc1ccc2nc(/C=C/c3ccccc3)c(NCc3ccccc3)n2c1  13%
6. Brc1ccc2nc(-c3cccs3)c(NCc3ccccc3)n2c1  14%
7. COc1ccc(CNc2c(-c3cccs3)nc3ccc(C)cn23)cc1  14%
8. Cc1ccc(-c2nc3ccc(C)cn3c2NCc2ccccc2)cc1  14%
9. Cc1ccc2nc(-c3ccc(Cl)cc3)c(NCc3ccccc3)n2c1  14%
10. Cc1cccc(-c2nc3ccc(C)cn3c2NCc2ccccc2)c1  14%
11. Cc1ccc(CNc2c(-c3cccs3)nc3ccc(C)cn23)cc1  14%
12. c1ccc(CNc2c(-c3cccs3)nc3ccccn23)cc1  14%
13. Cc1ccc2nc(-c3cccs3)c(N[C@H](C)c3ccccc3)n2c1  14%
14. Cc1ccc2nc(-c3ccc(Br)cc3)c(NCc3ccccc3)n2c1  14%
15. FC(F)(F)c1ccc2nc(-c3cccs3)c(NCc3ccccc3)n2c1  14%
16. Cc1ccc2nc(-c3cccs3)c(NCc3ccccc3)n2c1  15%
17. Cc1ccc2nc(-c3ccncc3)c(NCc3ccccc3)n2c1  15%
18. Cc1ccc2nc(-c3ccc4c(c3)OCCO4)c(NCc3ccccc3)n2c1  15%
19. Cc1ccc2nc(-c3ccccc3)c(NCc3ccccc3)n2c1  16%
20. CCc1ccn2c(NCc3ccccc3)c(-c3cccs3)nc2c1  16%
21. COc1cccc(-c2nc3ccc(C)cn3c2NCc2ccccc2)c1  16%
22. Cc1ccc2nc(-c3ccoc3)c(NCc3ccccc3)n2c1  16%
23. COc1ccc(-c2nc3ccc(C)cn3c2NCc2ccccc2)cc1  16%
24. COc1ccc(-c2nc3ccc(C)cn3c2NCc2ccccc2)cc1OC  16%
25. Cc1ccc2nc(-c3cccnc3)c(NCc3ccccc3)n2c1  17%
26. Cc1ccc2nc(-c3cccn3C)c(NCc3ccccc3)n2c1  17%
27. Cc1ccc2nc(-c3ccsc3)c(NCc3ccccc3)n2c1  17%
28. Cc1ccc2nc(-c3ccc(-c4ccccc4)cc3)c(NCc3ccccc3)n2c1  17%
29. c1ccc(CNc2c(-c3cccs3)nc3ccc(-c4ccccc4)cn23)cc1  17%
30. Cc1ccc2nc(-c3cccs3)c(NCCCCc3ccccc3)n2c1  17%
31. Cc1ccc2nc(-c3ccco3)c(NCc3ccccc3)n2c1  17%
32. Cc1ccc2nc(-c3cnccn3)c(NCc3ccccc3)n2c1  18%
33. Cc1ccc2nc(-c3ccc4ccccc4c3)c(NCc3ccccc3)n2c1  18%
34. Cc1ccc2nc(-c3cccs3)c(NCCCc3ccccc3)n2c1  18%
35. COc1ccc2nc(-c3cccs3)c(NCc3ccccc3)n2c1  18%
36. Cc1ccc2nc(-c3nc(C)cs3)c(NCc3ccccc3)n2c1  19%
37. Cc1ccc2nc(-c3ccccn3)c(NCc3ccccc3)n2c1  19%
38. Cc1ccc2nc(-c3ccc(Cl)c(Cl)c3)c(NCc3ccccc3)n2c1  19%
39. Cc1ccc2nc(-c3cccc(Cl)c3)c(NCc3ccccc3)n2c1  20%
40. Cc1ccc2nc(-c3ccc(F)cc3)c(NCc3ccccc3)n2c1  21%
41. Clc1ccc2nc(-c3cccs3)c(NCc3ccccc3)n2c1  26%
42. Cc1ccc2nc(-c3cc(Cl)ccn3)c(NCc3ccccc3)n2c1  27%
43. Cc1ccc2nc(-c3cccc(Cl)n3)c(NCc3ccccc3)n2c1  31%
44. Cc1ccc2nc(-c3ccccc3C)c(NCc3ccccc3)n2c1  35%
45. Cc1ccc2nc(-c3ccc(Cl)cn3)c(NCc3ccccc3)n2c1  46%
46. Cc1ccc2nc(-c3ccc(F)c(Cl)c3)c(NCc3ccccc3)n2c1  54%

Organism: Rattus norvegicus
Test: Displacement of [3H]Ro15-4513 from GABAa receptor in Sprague-Dawley rat cerebral cortical membranes up to 10 uM after 1 hr by scintillation counting
Details: not given

For `Cc1ccc2nc(-c3ccccn3)c(NCc3ccccc3)n2c1`, the inhibition was “inactive”.

Molecular target: T2, Bile acid receptor (Homo sapiens, UniProt Q96RI1)
T2 sequence (Q96RI1 whole entry): T1 sequence (whole entry)
Test: Transactivation of human FXR expressed in human HeLa cells co-expressing BSEP after 24 hrs by dual-glo luciferase reporter gene assay
Assay type: cell-based
Details: hela
Procedure, shortened: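 Full-length reporter system with constitutive expression of hFXR and hRXR. A constitutive Renilla luciferase served for normalization and as a toxicity control. Maximum relative activation was expressed against a reference FXR agonist at 3 µM, set as 100%.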

In the case of `O=C(O)c1ccn2c(NCc3ccccc3)c(-c3cccs3)nc2c1`, the EC50 is reported as “Not Active”.
In the case of `c1ccc(CNc2c(-c3cccs3)nc3cnccn23)cc1`, the EC50 is reported as “Not Active”.
In the case of `Cc1cccc2nc(-c3cccs3)c(NCc3ccccc3)n12`, the EC50 is reported as “Not Active”.
With `Cc1ccc2nc(C3CCCCC3)c(NCc3ccccc3)n2c1` the EC50 was “Not Active”.
With `Cc1ccc2nc(Cc3ccccc3)c(NCc3ccccc3)n2c1` the EC50 was “Not Active”.
With `Cc1ccc2nc(-c3ccccc3Cl)c(NCc3ccccc3)n2c1` the EC50 was “Not Active”.
In the case of `Fc1ccc2nc(-c3cccs3)c(NCc3ccccc3)n2c1`, the EC50 is reported as “Not Active”.

Same assay, conditions: read-out: EC50

In order of falling EC50:
1. c1ccc(CNc2c(-c3cccs3)nc3ccccn23)cc1  4000 nM
2. Cc1ccc2nc(-c3cccs3)c(N[C@H](C)c3ccccc3)n2c1  3200 nM
3. Cc1ccc2nc(-c3ccncc3)c(NCc3ccccc3)n2c1  2000 nM
4. Cc1ccc2nc(-c3ccoc3)c(NCc3ccccc3)n2c1  1900 nM
5. Cc1ccc2nc(-c3cccs3)c(N[C@@H](C)c3ccccc3)n2c1  1300 nM
6. COc1ccc(-c2nc3ccc(C)cn3c2NCc2ccccc2)cc1  1270 nM
7. CCc1ccn2c(NCc3ccccc3)c(-c3cccs3)nc2c1  1200 nM
8. Cc1ccc2nc(-c3cnccn3)c(NCc3ccccc3)n2c1  1200 nM
9. Cc1ccc2nc(/C=C/c3ccccc3)c(NCc3ccccc3)n2c1  1160 nM
10. Cc1ccc2nc(-c3cccn3C)c(NCc3ccccc3)n2c1  1100 nM
11. Cc1ccc2nc(-c3cccs3)c(NCCc3ccccc3)n2c1  1000 nM
12. COc1ccc(-c2nc3ccc(C)cn3c2NCc2ccccc2)cc1OC  910 nM
13. Cc1ccc2nc(-c3ccsc3)c(NCc3ccccc3)n2c1  830 nM
14. COc1ccc2nc(-c3cccs3)c(NCc3ccccc3)n2c1  830 nM
15. Cc1ccc2nc(-c3cccs3)c(Cc3ccccc3)n2c1  810 nM
16. Cc1ccc2nc(-c3cccs3)c(NCCCCc3ccccc3)n2c1  750 nM
17. Cc1ccc2nc(-c3ccco3)c(NCc3ccccc3)n2c1  560 nM
18. Cc1ccc2nc(-c3cccs3)c(NCc3ccccc3)n2c1  540 nM
19. Cc1ccc2nc(-c3cccnc3)c(NCc3ccccc3)n2c1  520 nM
20. Brc1ccc2nc(-c3cccs3)c(NCc3ccccc3)n2c1  500 nM
21. FC(F)(F)c1ccc2nc(-c3cccs3)c(NCc3ccccc3)n2c1  460 nM
22. Cc1ccc2nc(-c3ccc(Br)cc3)c(NCc3ccccc3)n2c1  430 nM
23. Cc1ccc2nc(CCc3ccccc3)c(NCc3ccccc3)n2c1  310 nM
24. Cc1ccc2nc(-c3ccccc3)c(NCc3ccccc3)n2c1  280 nM
25. Cc1ccc2nc(-c3ccccc3C)c(NCc3ccccc3)n2c1  260 nM
26. COc1cccc(-c2nc3ccc(C)cn3c2NCc2ccccc2)c1  250 nM
27. Cc1ccc2nc(-c3ccc(Cl)cc3)c(NCc3ccccc3)n2c1  240 nM
28. Cc1ccc2nc(-c3cccs3)c(NCCCc3ccccc3)n2c1  230 nM
29. Cc1ccc2nc(-c3nc(C)cs3)c(NCc3ccccc3)n2c1  220 nM
30. Cc1ccc(CNc2c(-c3cccs3)nc3ccc(C)cn23)cc1  220 nM
31. Cc1ccc2nc(-c3ccc4ccccc4c3)c(NCc3ccccc3)n2c1  210 nM
32. c1ccc(CNc2c(-c3cccs3)nc3ccc(-c4ccccc4)cn23)cc1  200 nM
33. Cc1cccc(-c2nc3ccc(C)cn3c2NCc2ccccc2)c1  180 nM
34. COc1ccc(CNc2c(-c3cccs3)nc3ccc(C)cn23)cc1  170 nM
35. Cc1ccc2nc(-c3ccc4c(c3)OCCO4)c(NCc3ccccc3)n2c1  170 nM
36. Cc1ccc2nc(-c3ccc(F)cc3)c(NCc3ccccc3)n2c1  170 nM
37. Clc1ccc2nc(-c3cccs3)c(NCc3ccccc3)n2c1  160 nM
38. Cc1ccc(-c2nc3ccc(C)cn3c2NCc2ccccc2)cc1  130 nM
39. Cc1ccc2nc(-c3ccc(-c4ccccc4)cc3)c(NCc3ccccc3)n2c1  81 nM
40. Cc1ccc2nc(-c3cccc(Cl)n3)c(NCc3ccccc3)n2c1  80 nM
41. Cc1ccc2nc(-c3ccc(F)c(Cl)c3)c(NCc3ccccc3)n2c1  26 nM
42. Cc1ccc2nc(-c3ccc(Cl)c(Cl)c3)c(NCc3ccccc3)n2c1  24 nM
43. Cc1ccc2nc(-c3cccc(Cl)c3)c(NCc3ccccc3)n2c1  16 nM
44. Cc1ccc2nc(-c3ccc(Cl)cn3)c(NCc3ccccc3)n2c1  7.4 nM
45. Cc1ccc2nc(-c3cc(Cl)ccn3)c(NCc3ccccc3)n2c1  1.5 nM

Reference: ChEMBL document CHEMBL4038333, “Nonacidic Farnesoid X Receptor Modulators” (J Med Chem, 2017)
